Results from different studies.
Lines come from different studies, so protocols differ.
Target: Bone morphogenetic protein receptor type-2 (BMPR2, Homo sapiens, UniProt Q13873)
Sequence (Q13873 27-1038, as in one of the studies): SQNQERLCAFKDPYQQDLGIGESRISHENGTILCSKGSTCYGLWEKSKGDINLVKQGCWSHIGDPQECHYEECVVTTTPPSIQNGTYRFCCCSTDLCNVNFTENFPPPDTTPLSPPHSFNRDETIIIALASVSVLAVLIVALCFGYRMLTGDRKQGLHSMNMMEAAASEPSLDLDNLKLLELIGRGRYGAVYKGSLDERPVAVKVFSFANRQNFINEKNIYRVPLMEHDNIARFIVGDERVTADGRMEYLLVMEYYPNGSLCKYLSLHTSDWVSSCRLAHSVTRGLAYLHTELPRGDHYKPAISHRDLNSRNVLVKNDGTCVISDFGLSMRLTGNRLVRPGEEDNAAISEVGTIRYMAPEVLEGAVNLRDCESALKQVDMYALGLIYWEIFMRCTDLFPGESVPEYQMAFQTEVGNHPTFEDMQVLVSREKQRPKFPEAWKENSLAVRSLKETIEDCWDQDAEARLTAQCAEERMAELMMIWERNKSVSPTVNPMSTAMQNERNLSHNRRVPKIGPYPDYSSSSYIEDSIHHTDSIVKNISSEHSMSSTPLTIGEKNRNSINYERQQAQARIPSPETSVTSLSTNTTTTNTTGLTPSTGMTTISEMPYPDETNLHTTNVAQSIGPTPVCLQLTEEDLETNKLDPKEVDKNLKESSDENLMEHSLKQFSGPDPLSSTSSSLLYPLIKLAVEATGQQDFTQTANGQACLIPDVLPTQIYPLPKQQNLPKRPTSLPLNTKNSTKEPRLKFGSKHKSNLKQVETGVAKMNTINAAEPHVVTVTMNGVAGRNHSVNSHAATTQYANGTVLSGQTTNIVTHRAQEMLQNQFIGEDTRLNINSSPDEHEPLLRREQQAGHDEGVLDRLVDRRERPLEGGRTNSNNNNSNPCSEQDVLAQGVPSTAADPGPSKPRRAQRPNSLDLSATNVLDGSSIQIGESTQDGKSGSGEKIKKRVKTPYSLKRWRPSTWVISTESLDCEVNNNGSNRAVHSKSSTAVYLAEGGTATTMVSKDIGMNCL

Structure (SMILES) | test | conditions | endpoint | value
CC(C)(O)[C@H]1CC[C@H](Nc2ccc3ncc(-c4cccc(C(F)(F)F)c4)n3n2)CC1 | enzyme activity, inhibitor | 1 µM | remaining activity | 37.3%
COc1cc(Cl)c(C(=O)N[C@@H](CN[C@H]2CC[C@@H](N)CC2)Cc2ccc(C#N)cc2)cc1-c1ccc(CN[C@H](C)c2ccc(C)cc2)o1 | enzyme activity, inhibitor | 1 µM | remaining activity | 99%
COc1cc(-c2cn(C3CCc4c(F)cccc4N(CC(F)(F)F)C3=O)nn2)ccc1-n1cnc(C)c1 (stereo not shown) | cell-free assay, competition with immobilised ligand | 1 µM | remaining binding | 100%
O=C(CSc1nc2nccnc2c(=O)n1CCc1ccccc1)Nc1nccs1 | enzyme activity, inhibitor | 10 µM | inhibition | 17%
Cn1cncc1C1=CN(c2ncnc3[nH]cnc23)CCS1 | enzyme activity, inhibitor, radiometric | 50 nM | inhibition | 21.3%
Cn1c2c(c3ccccc31)C(C#N)C(C)(C)NC2=O (stereo not shown) | thermal stability, DSF | 10 µM | ΔTm | 0.2 °C
Cn1nc(C(F)(F)F)cc1-c1cnc(N2CCc3cc(S(=O)(=O)Nc4c(F)cc(Cl)cc4F)cc(N4CCCC4=O)c32)nc1 | cell-free assay, competition with immobilised ligand | 1 µM | remaining binding | 77%
O=C(Nc1cnn(-c2csc(C(=O)NC3COC3)c2)c1)Nc1c(F)cccc1Cl | enzyme activity, inhibitor | 5 µM | remaining activity | 77.2%
CS(=O)(=O)NCC[C@H](NC(=O)c1cncc2c1cnn2-c1ccc(F)cc1)c1ccnc(S(C)(=O)=O)c1 | cell-free assay, competition with immobilised ligand | 1 µM | remaining binding | 100%
Cn1c2c(c3ccc(Cl)c(Cl)c31)C(C#N)C(C)(C)NC2=O (stereo not shown) | thermal stability, DSF | 10 µM | ΔTm | 1.4 °C
Cc1ccc(C(=O)Nc2ccc(CN3CCN(C)CC3)c(C(F)(F)F)c2)cc1C#Cc1cnc2cccnn12 | cell-free assay | 23.5 nM | remaining signal | 98%
C[C@@]1(Cc2ccc(C#N)cc2)C(=O)N(c2cc(Cl)cc(Cl)c2)c2ncc(C(=O)NC3(c4nc(C5CCC5)no4)CC3)n21 | cell-free assay, competition with immobilised ligand | 1 µM | remaining binding | 100%
Cn1c2c(c3ccc(Cl)c(Cl)c31)C(C#N)C1(CCNCC1)NC2=O (racemic) | thermal stability, DSF | 10 µM | ΔTm | 0.3 °C
